Measurements taken from ChEMBL document CHEMBL4152258, “Identification of chalcone-based antileishmanial agents targeting trypanothione reductase” (Eur J Med Chem, 2018).
Calls of active or inactive are those of the source. The rule behind the calls is not given here.

Legend:
Leishmania donovani [1] = assay: Antileishmanial activity against promastigote stage of Leishmania donovani MHOM/NP/02/BPK282/0c14 assessed as parasite growth inhibition after 72 hrs by Alamar blue assay; assay type: functional, organism-based; details: MHOM/NP/02/BPK282/0c14, 72 h
Outline: (§1)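 Late log/stationary promastigotes were seeded at 10^6/mL in HOMEM with 20% FBS and exposed to compounds at 40–1.6 µM for 72 h at 26 °C, from 8 mM DMSO stocks. AlamarBlue was then added for 24 h at 26 °C, and absorbance was read at 550 and 630 nm. Runs were in duplicate. IC50/72h is the mean of two independent determinations.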

[2] = Cytotoxicity against African green monkey Vero cells after 72 hrs by Alamar blue assay; assay type: cell-based; details: chlorocebus sabaeus
Outline: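 Vero cells were seeded at 10^5/mL in MEM with 10% FBS and exposed to compounds up to 600 µM for 72 h at 37 °C, 5% CO2. AlamarBlue was added for 24 h at 37 °C, with absorbance read at 550 and 630 nm. Duplicates. CC50/72h determined.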

[3] = Selectivity index, ratio of CC50 for African green monkey Vero cells to IC50 for Leishmania donovani MHOM/NP/02/BPK282/0c14; assay type: toxicity; details: read-out: Ratio CC50/IC50
Outline: (§2)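 Selectivity index calculated as CC50/72h in Vero (16) or THP-1 (17) cells divided by IC50/72h against L. donovani promastigotes.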

[4] = Cytotoxicity against human THP1 cells after 72 hrs by Alamar blue assay; assay type: cell-based; details: THP-1 cells
Outline: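 THP-1 cells were seeded at 10^5 cells/mL in RPMI-1640 with 10% FBS and adhered with 0.1 µM PMA, then exposed to compounds for 72 h at 37 °C, 5% CO2. AlamarBlue was added for 24 h at 37 °C, with absorbance read at 550 and 630 nm. Duplicates. CC50/72h determined.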

[5] = Selectivity index, ratio of CC50 for human THP1 cells to IC50 for Leishmania donovani MHOM/NP/02/BPK282/0c14; assay type: toxicity; details: THP-1 cells, read-out: Ratio CC50/IC50; outline: as §2
Leishmania donovani [6] = assay: Antileishmanial activity against promastigote stage of Leishmania donovani MHOM/NP/02/BPK282/0c14 assessed as parasite growth inhibition up to 40 uM after 72 hrs by Alamar blue assay; assay type: functional, organism-based; outline: as §1
Leishmania tropica = assay: Antileishmanial activity against promastigote stage of Leishmania tropica MHOM/SU/74/K27 assessed as parasite growth inhibition after 72 hrs by Alamar blue assay; assay type: functional, organism-based; details: MHOM/SU/74/K27, 72 h; outline: as §1
Leishmania major = assay: Antileishmanial activity against promastigote stage of Leishmania major MHOM/SU/73/5-ASKH assessed as parasite growth inhibition after 72 hrs by Alamar blue assay; assay type: functional, organism-based; outline: as §1
Leishmania infantum = assay: Antileishmanial activity against promastigote stage of Leishmania infantum MHOM/TN/80/IPT1 assessed as parasite growth inhibition after 72 hrs by Alamar blue assay; assay type: functional, organism-based; details: MHOM/TN/80/IPT1, 72 h; outline: as §1
Leishmania donovani [7] = assay: Antileishmanial activity against amastigote stage of Leishmania donovani MHOM/NP/02/BPK282/0c14 infected in human THP1 cells assessed as parasite growth inhibition after 72 hrs by Giemsa staining-based assay; assay type: functional, organism-based; details: MHOM/NP/02/BPK282/0c14, THP-1, 72 h
Outline: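 THP-1 cells at 10^5 cells/mL differentiated with 0.1 µM PMA for 48 h at 37 °C, 5% CO2, then infected with stationary-phase promastigotes. After 24 h, compounds were added at 40–1.5 µM for 72 h. Wells were Giemsa-stained, and the infectivity index (% infected macrophages × mean amastigotes per macrophage) was counted on ≥100 cells in duplicate cultures. IC50/72h determined.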

[8] = Binding affinity to Leishmania spp. trypanothione reductase by surface plasmon resonance analysis; design: species or system Leishmania sp.
Outline: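 Recombinant L. infantum TR was amine-coupled to ~2000 RU on a carboxyl sensor chip. Analytes in HBS pH 7.4 + 1% DMSO were given as FastStep serial doubling injections from 1.56 to 100 µM, followed by dissociation after 100 s. A protein-free surface served as control. Sensorgrams are averages of three experiments. KD came from Scatchard plots and a global 1:1 binding fit.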

[9] = Safety index, ratio of test compound CC50 to amphotericin B CC50 for African green monkey Vero cells; assay type: ADME, cell-based; details: chlorocebus sabaeus
[10] = Safety index, ratio of test compound CC50 to amphotericin B CC50 for human THP1 cells; assay type: ADME, cell-based; details: THP-1 cells
[11] = Competitive inhibition of Leishmania spp. trypanothione reductase in presence of 75 to 400 uM TS2 by Dixon plot analysis; design: species or system Leishmania sp.
Outline: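 Recombinant L. infantum TR at 40 nM was equilibrated for 2 min at 25 °C with TS2 (75–400 µM) and inhibitor (30 nM–1 µM). The reaction was started with 40 µM NADPH, and NADPH oxidation was followed as A340 decrease (ε 6,222 M−1 cm−1). A Dixon plot was built by linear regression of reciprocal fitted rates against inhibitor concentration.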

Leishmania sp. = assay: Potency index, ratio of Sb3+ Ki to test compound Ki for Leishmania spp. trypanothione reductase
[12] = Ratio of IC50 for promastigote stage of Leishmania donovani MHOM/NP/02/BPK282/0c14 to Ki for Leishmania spp. trypanothione reductase
[13] = Ratio of IC50 for amastigote stage of Leishmania donovani MHOM/NP/02/BPK282/0c14 to Ki for Leishmania spp. trypanothione reductase

Structure (SMILES)	IC50 (Leishmania donovani [1]) [µM]	CC50 at 72 h [2] [µM]	selectivity ratio [3]	CC50 at 72 h [4] [µM]	selectivity ratio [5]	growth inhibition (GI) (Leishmania donovani [6])	further results
C#CCOc1ccc(C(=O)/C=C/c2ccc(Br)cc2)c(OC)c1	21.5	100	4.6	100	4.6	–	–
CC(C)=CCOc1ccc(C(=O)/C=C/c2cccnc2)c(O)c1	8.5	210	24.7	100	11.8	–	–
COc1cc(OCC=C(C)C)ccc1C(=O)/C=C/c1ccc(Br)cc1	16	600	37.5	100	6.3	–	–
C#CCOc1ccc(C(=O)/C=C/c2ccc([N+](=O)[O-])cc2)c(OC)c1	–	–	–	–	–	inactive	–
COc1cc(OCC=C(C)C)ccc1C(=O)/C=C/c1ccccc1	15	50	3.3	50	3.3	–	–
CC(C)=CCOc1ccc(C(=O)/C=C/c2ccncc2)c(O)c1	5	40	8	16	3.2	–	–
C#CCOc1ccc(C(=O)/C=C/c2ccc(F)cc2)c(OCC#C)c1	12.5	600	48	600	48	–	IC50 (Leishmania tropica): 13 µM; IC50 (Leishmania major): 10 µM; IC50 (Leishmania infantum): 1.6 µM; IC50 (Leishmania donovani [7]): 4.5 µM; Kd [8]: 2.4 µM; selectivity ratio [9]: 3; selectivity ratio [10]: 3
C#CCOc1ccc(C(=O)/C=C/c2ccncc2)c(OCC#C)c1	7	10	1.4	11	1.6	–	–
C#CCOc1ccc(C(=O)/C=C/c2ccc(OC)cc2)c(OCC#C)c1	–	–	–	–	–	inactive	–
C#CCOc1ccc(C(=O)/C=C/c2ccncc2)c(OC)c1	4	20	5	16	4	–	–
C#CCOc1ccc(C(=O)/C=C/c2cccnc2)c(O)c1	17.5	40	2.3	25	1.4	–	–
COc1cc(OCC=C(C)C)ccc1C(=O)/C=C/c1cc(OC)c(OC)c(OC)c1	11	40	3.6	25	2.3	–	–
COc1cc(OCC=C(C)C)ccc1C(=O)/C=C/c1ccco1	–	–	–	–	–	inactive	–
CC(C)=CCOc1ccc(C(=O)/C=C/c2ccccc2)c(OCC=C(C)C)c1	–	–	–	–	–	inactive	–
COc1cc(OCC=C(C)C)ccc1C(=O)/C=C/c1ccncc1	10.5	16	1.5	16	1.5	–	–
C[C@@H]1[C@H](O)[C@@H](C)/C=C/C=C/C=C/C=C/C=C/C=C/C=C/[C@H](O[C@@H]2O[C@H](C)[C@@H](O)[C@H](N)[C@@H]2O)C[C@@H]2O[C@](O)(C[C@@H](O)C[C@@H](O)[C@H](O)CC[C@@H](O)C[C@@H](O)CC(=O)O[C@H]1C)C[C@H](O)[C@H]2C(=O)O [AMPHOTERICIN B]	0.3	200	666	200	666	–	–

Structure (SMILES)	IC50 (Leishmania donovani [1]) [µM]	CC50 at 72 h [2] [µM]	selectivity ratio [3]	CC50 at 72 h [4] [µM]	selectivity ratio [5]	growth inhibition (GI) (Leishmania donovani [6])	further results
C#CCOc1ccc(C(=O)/C=C/c2ccc(OC)c(OC)c2)c(OC)c1	–	–	–	–	–	inactive	–
CC(C)=CCOc1ccc(C(=O)/C=C/c2ccccc2)c(O)c1	–	–	–	–	–	inactive	–
COc1ccc(/C=C/C(=O)c2ccc(OCC=C(C)C)cc2OC)cc1	–	–	–	–	–	inactive	–
CC(=O)Oc1cc(OCC=C(C)C)ccc1C(=O)/C=C/c1ccccc1	–	–	–	–	–	inactive	–
C#CCOc1ccc(C(=O)/C=C/c2ccc([N+](=O)[O-])cc2)c(OCC#C)c1	–	–	–	–	–	inactive	–
COc1cc(OCC=C(C)C)ccc1C(=O)/C=C/c1ccc(NC(C)=O)cc1	–	–	–	–	–	inactive	–
C#CCOc1ccc(C(=O)/C=C/c2cccnc2)c(OC)c1	9.5	15	1.6	16	1.7	–	–
C#CCOc1ccc(C(=O)/C=C/c2ccc(OC)c(OC)c2)c(OCC#C)c1	–	–	–	–	–	inactive	–
C#CCOc1ccc(C(=O)/C=C/c2cccnc2)c(OCC#C)c1	4	6	1.5	15	3.8	–	–
COc1cc(OCC=C(C)C)ccc1C(=O)/C=C/c1cccnc1	10.5	22	2	40	3.8	–	–
COc1ccc(/C=C/C(=O)c2ccc(OCC=C(C)C)cc2OC)cc1OC	–	–	–	–	–	inactive	–
C#CCOc1ccc(C(=O)/C=C/c2ccc(Br)cc2)c(OCC#C)c1	15	420	28	25	1.6	–	–
COc1cc(OCC=C(C)C)ccc1C(=O)/C=C/c1ccc([N+](=O)[O-])cc1	3	600	200	600	200	–	IC50 (Leishmania tropica): 5.2 µM; IC50 (Leishmania major): 3.3 µM; IC50 (Leishmania infantum): 1.6 µM; IC50 (Leishmania donovani [7]): 14 µM; Kd [8]: 0.6 µM; Ki [11]: 0.45 µM; Ratio Ki (Leishmania sp.): 3; selectivity ratio [9]: 3; selectivity ratio [10]: 3; Ratio [12]: 6; Ratio [13]: 30
C#CCOc1ccc(C(=O)/C=C/c2cc(OC)c(OC)c(OC)c2)c(OC)c1	–	–	–	–	–	inactive	–
COc1cc(OCC=C(C)C)ccc1C(=O)/C=C/c1ccc(F)cc1	–	–	–	–	–	inactive	–
C#CCOc1ccc(C(=O)/C=C/c2cc(OC)c(OC)c(OC)c2)c(OCC#C)c1	–	–	–	–	–	inactive	–
